Results published in ChEMBL document CHEMBL4024773, “The Magic of Crystal Structure-Based Inhibitor Optimization: Development of a Butyrylcholinesterase Inhibitor with Picomolar Affinity and in Vivo Activity” (J Med Chem, 2018).
Activity calls are given as the source filed them. The calls are words filed in the database; no cut-off is given here.

Assays:
[1] = human, hepatocytes, 2 h
Cholinesterase [2] = molecular target: T1, Cholinesterase (Homo sapiens, UniProt P06276); assay: Competitive inhibition of recombinant human BChE using butyrylthiocholine iodide as substrate at pH 8 by stopped flow assay
Cholinesterase [3] = molecular target: T1, Cholinesterase; assay: Inhibition of recombinant human BChE using butyrylthiocholine iodide as substrate preincubated for 300 secs followed by substrate addition measured for 1 min by Ellman's method
Acetylcholinesterase = molecular target: T2, Acetylcholinesterase (Mus musculus, UniProt P21836); assay: Inhibition of mouse AChE using acetylthiocholine iodide as substrate preincubated for 300 secs followed by substrate addition measured for 1 min by Ellman's method
T2 sequence (P21836 whole entry): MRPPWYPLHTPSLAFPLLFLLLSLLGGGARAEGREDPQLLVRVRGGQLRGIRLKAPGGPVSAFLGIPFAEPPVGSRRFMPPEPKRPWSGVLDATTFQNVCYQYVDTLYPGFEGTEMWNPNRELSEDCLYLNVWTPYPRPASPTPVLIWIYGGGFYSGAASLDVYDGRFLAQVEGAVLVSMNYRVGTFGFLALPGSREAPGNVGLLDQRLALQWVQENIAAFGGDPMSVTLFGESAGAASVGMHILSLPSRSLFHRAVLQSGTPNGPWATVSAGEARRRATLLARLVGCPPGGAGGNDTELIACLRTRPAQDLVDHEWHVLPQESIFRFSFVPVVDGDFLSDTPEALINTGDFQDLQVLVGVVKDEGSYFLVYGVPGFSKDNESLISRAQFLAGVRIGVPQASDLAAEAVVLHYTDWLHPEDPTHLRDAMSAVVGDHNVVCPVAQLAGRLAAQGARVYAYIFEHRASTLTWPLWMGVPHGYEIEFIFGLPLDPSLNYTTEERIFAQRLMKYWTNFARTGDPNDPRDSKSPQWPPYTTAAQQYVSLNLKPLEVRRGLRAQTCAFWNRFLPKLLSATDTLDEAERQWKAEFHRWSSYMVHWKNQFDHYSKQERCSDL
Procedure, shortened: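 Inhibition of murine AChE measured by the Ellman method with acetylthiocholine iodide as substrate. IC50 determined only where inhibition reached at least 50% at 10 µM. Otherwise recorded as IC50 >10 µM.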

[4] = molecular target: Butyrylcholinesterase (Rattus norvegicus) (UniProt Q9JKC1); details: 300 uM
Mus musculus [5] = assay: Reversal of scopolamine-induced memory loss in C57BL/6J mouse assessed as decrease in escape latency time at 10 mg/kg, ip administered 60 mins prior to test post scopolamine-challenge measured on day 7 by Morris water maze test; type: functional, organism-based
Mus musculus [6] = assay: Reversal of scopolamine-induced memory impairment in C57BL/6J mouse assessed as decrease in traveled distance to reach the escape platform at 10 mg/kg, ip administered 60 mins prior to test post scopolamine challenge measured on day 7 by Morris water maze test; type: functional, organism-based
[7] = Drug level in cryopreserved human hepatocytes treated with HCl salt of (+/-)-N-((1-(2,3-Dihydro-1H-inden-2-yl)piperidin-3-yl)methyl)-N-(2-(dimethylamino)ethyl)-2-naphthamide Dichloride at 1 uM after 120 mins by HPLC-MS/MS analysis; type: ADME, cell-based, Hepatocyte; details: 2 h
Procedure, shortened: (§1)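 Flurazepam, naloxone and propranolol, which are high-extraction […] references, served as positive controls.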

[8] = Apparent permeability across apical to basolateral side in human Caco2 cells at 100 uM after 20 mins by fluorescein dye based HPLC-UV analysis; type: ADME, cell-based; details: Caco-2
Procedure, shortened: (§2)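 Caco-2 permeability (Papp) was measured bidirectionally, absorptive apical-to-basolateral and eliminatory basolateral-to-apical. The efflux ratio was calculated as Papp(B–A)/Papp(A–B).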

[9] = Apparent permeability across basolateral to apical side in human Caco2 cells at 100 uM after 20 mins by fluorescein dye based HPLC-UV analysis; type: ADME, cell-based; details: Caco-2
Procedure, shortened: as §2

[10] = Protein binding in human plasma at 10 uM after 4 hrs by HPLC-MS/MS analysis; type: ADME, cell-free; details: read-out: PPB (converted)
[11] = Half life in human plasma at 1 uM by HPLC-MS/MS analysis; type: ADME, cell-free
[12] = Stability of the compound in human plasma assessed as compound remaining at 1 uM after 120 mins by HPLC-MS/MS analysis; type: ADME, cell-free; details: read-out: Stability
[13] = Half life in cryopreserved human hepatocytes at 1 uM after 120 mins by HPLC-MS/MS analysis; type: ADME, cell-based, Hepatocyte
Procedure, shortened: as §1

[14] = Apparent intrinsic clearance in cryopreserved human hepatocytes assessed per million cells at 1 uM after 120 mins by HPLC-MS/MS analysis; type: ADME, cell-based, Hepatocyte; details: 2 h
Procedure, shortened: as §1

[15] = Drug uptake in Wistar Han rat plasma at 10 mg/kg, ip after 1 hr by LC-MS/MS analysis; type: ADME, organism-based
[16] = Ratio of drug level in brain to plasma in Wistar Han rat at 10 mg/kg, ip after 1 hr by LC-MS/MS analysis; type: ADME, organism-based; details: read-out: BPR
Procedure, shortened: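 Rats received a single intraperitoneal injection of 10 mg/kg. Brain tissue (µg/kg) and blood plasma (µg/L) concentrations were measured 1 h later and reported as mean ±SEM. The brain-to-plasma ratio was calculated from these concentrations.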

Mus musculus [17] = assay: Reversal of scopolamine-induced hyperlocomotion in C57BL/6J mouse assessed as speed of swimming at 30 mg/kg, ip administered 60 mins prior to test post scopolamine challenge measured on day 7 by Morris water maze test (reference value: 0.20 meter/s); type: functional
Mus musculus [18] = assay: Toxicity in Albino Swiss CD-1 mouse assessed as motor impairment at 30 mg/kg, ip using rod revolving at 6, 18, or 24 rpm after 60 mins by rotarod test; type: organism-based; details: in vivo, 1 h
Procedure, shortened: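 Rotarod test in mice given 30 mg/kg intraperitoneally, the dose used in the water maze tests. Motor performance recorded at rod speeds of 6, 18 and 24 rpm.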

Mus musculus [19] = assay: Toxicity in Albino Swiss CD-1 mouse assessed as reduction in locomotor activity by measuring number of light beam crossings at 30 mg/kg, ip measured at 24 to 30 mins post dose; type: organism-based; details: in vivo
Procedure, shortened: (§3)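 Mice were given 30 mg/kg intraperitoneally, the same dose used in the Morris water-maze task. Safety was assessed with a locomotor activity test monitored over time, rotarod at 6, 18 and 24 rpm, and observation for acute cholinergic adverse signs.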

Mus musculus [20] = assay: Toxicity in Albino Swiss CD-1 mouse assessed as acute adverse cholinergic effects at 30 mg/kg, ip; type: organism-based; details: in vivo
Procedure, shortened: as §3

[21] = Drug metabolism in cryopreserved human hepatocytes assessed as (+/-)-N-((1-(2,3-Dihydro-1H-inden-2-yl)piperidin-3-yl)methyl)-N-(2-(methylamino)ethyl)-2-naphthamide dihydrochloride formation at 1 uM after 120 mins by HPLC-MS/MS analysis; type: ADME, cell-based, Hepatocyte; details: 2 h
Procedure, shortened: as §1

Brain = details: rat, in vivo, ip, 10 mg/kg, 1 h
in vitro [22] = details: human, SH-SY5Y cells
in vitro [23] = details: human, HepG2 cells
Cholinesterase [24] = molecular target: T1, Cholinesterase; details: 5 to 10 nM
Mus musculus [25] = assay: Reversal of scopolamine-induced hyperlocomotion in C57BL/6J mouse assessed as speed of swimming at 10 mg/kg, ip administered 60 mins prior to test post scopolamine challenge measured on day 7 by Morris water maze test (reference value: 0.20 meter/s); type: functional
[26] = Efflux ratio of apparent permeability from basolateral to apical side over apical to basolateral side in human Caco2 cells; type: ADME, cell-based; details: Caco-2

T1 sequence (P06276 whole entry): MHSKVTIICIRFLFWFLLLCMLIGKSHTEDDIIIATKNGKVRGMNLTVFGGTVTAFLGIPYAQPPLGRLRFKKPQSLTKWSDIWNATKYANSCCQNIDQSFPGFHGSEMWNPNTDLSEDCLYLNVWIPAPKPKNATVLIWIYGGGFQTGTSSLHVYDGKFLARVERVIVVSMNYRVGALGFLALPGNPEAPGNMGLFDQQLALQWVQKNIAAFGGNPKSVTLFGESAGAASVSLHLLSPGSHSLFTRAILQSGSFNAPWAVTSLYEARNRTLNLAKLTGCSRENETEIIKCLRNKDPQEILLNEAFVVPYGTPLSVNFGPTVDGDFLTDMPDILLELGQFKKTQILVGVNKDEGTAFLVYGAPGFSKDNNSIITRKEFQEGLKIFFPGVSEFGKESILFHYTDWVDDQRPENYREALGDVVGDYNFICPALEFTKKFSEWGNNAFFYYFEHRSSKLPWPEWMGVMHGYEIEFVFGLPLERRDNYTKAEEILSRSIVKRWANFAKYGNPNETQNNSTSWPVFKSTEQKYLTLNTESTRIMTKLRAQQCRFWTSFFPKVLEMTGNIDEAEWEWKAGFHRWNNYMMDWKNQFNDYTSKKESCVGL
Chain of Butyrylcholinesterase (Rattus norvegicus) (Q9JKC1 as listed by the source): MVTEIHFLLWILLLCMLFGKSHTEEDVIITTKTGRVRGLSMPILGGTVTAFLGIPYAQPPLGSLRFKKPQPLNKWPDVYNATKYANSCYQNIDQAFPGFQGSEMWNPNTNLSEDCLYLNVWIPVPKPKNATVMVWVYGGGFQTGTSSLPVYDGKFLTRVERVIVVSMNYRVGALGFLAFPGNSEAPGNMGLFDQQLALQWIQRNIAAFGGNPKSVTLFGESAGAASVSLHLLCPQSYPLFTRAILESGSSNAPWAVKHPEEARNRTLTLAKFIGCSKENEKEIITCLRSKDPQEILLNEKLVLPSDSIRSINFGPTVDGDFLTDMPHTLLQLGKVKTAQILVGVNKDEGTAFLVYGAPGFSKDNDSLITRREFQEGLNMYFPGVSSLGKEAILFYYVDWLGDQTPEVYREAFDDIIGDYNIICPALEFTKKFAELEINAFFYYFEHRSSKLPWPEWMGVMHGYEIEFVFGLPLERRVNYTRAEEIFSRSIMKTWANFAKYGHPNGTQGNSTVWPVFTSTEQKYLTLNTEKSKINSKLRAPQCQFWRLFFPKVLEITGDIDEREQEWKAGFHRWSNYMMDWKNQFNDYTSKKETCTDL

Question: With O=c1cc(C(F)(F)F)c2ccc(O)cc2o1 as the molecule, how does the Stability [1] read?
Answer: Unstable

Question: With c1ccc2c(NCCCCCCCNc3c4c(nc5ccccc35)CCCC4)c3c(nc2c1)CCCC3 as the molecule, how does the Ki (Cholinesterase [2]) read?
Answer: 0.163 nM

Question: With COCCN(CC1CCN(Cc2ccccc2)CC1)C(=O)c1ccc2ccccc2c1 as the molecule, how does the IC50 (Cholinesterase [3]) read?
Answer: 702 nM

Question: And the IC50 (Acetylcholinesterase)?
Answer: > 10000 nM

Question: Which IC50 (Acetylcholinesterase) does the source give for COCCN(CC1CCCN(Cc2ccccc2)C1)S(=O)(=O)c1ccc2ccccc2c1 (configuration not stated) here?
Answer: > 10000 nM

Question: What about the inhibition [4] of the same molecule?
Answer: Active

Question: Which Activity (Mus musculus [5]) does the source give for COc1cc2c(cc1OC)C(=O)C(CC1CCN(Cc3ccccc3)CC1)C2 (configuration not stated) here?
Answer: Active

Question: What about the Activity (Mus musculus [6]) of the same molecule?
Answer: Active

Question: For COCCN(CC1CCCN(Cc2ccccc2)C1)C(=O)c1ccc2ccccc2c1 (racemic), which IC50 (Cholinesterase [3]) is on record?
Answer: 230 nM

Question: And the IC50 (Acetylcholinesterase)?
Answer: > 10000 nM

Question: Which IC50 (Cholinesterase [3]) does the source give for COCCN(CC1CCCN(C2Cc3ccccc3C2)C1)C(=O)c1ccc2cc(Br)ccc2c1 (racemic) here?
Answer: 410 nM

Question: What about the IC50 (Acetylcholinesterase) of the same molecule?
Answer: > 10000 nM

Question: What does the source list for CNCCN(CC1CCCN(C2Cc3ccccc3C2)C1)C(=O)c1ccc2ccccc2c1.Cl.Cl (racemic)?
Answer: IC50 (Cholinesterase [3]): 18 nM; Drug metabolism [7]: Metabolite_Detected

Question: For O=C(NCC1CCCN(Cc2ccccc2)C1)c1ccc2ccccc2c1 (racemic), which IC50 (Cholinesterase [3]) is on record?
Answer: 1440 nM

Question: What about the IC50 (Acetylcholinesterase) of the same molecule?
Answer: > 10000 nM

Question: What does the source list for O=C(NCC1CCCN(C2Cc3ccccc3C2)C1)c1cccc2ccccc12 (racemic)?
Answer: IC50 (Cholinesterase [3]): 67 nM; IC50 (Acetylcholinesterase): > 10000 nM

Question: For O=C(NCC1CCCN(Cc2nc3ccccc3s2)C1)c1ccc2ccccc2c1 (racemic), which IC50 (Cholinesterase [3]) is on record?
Answer: 632 nM

Question: What about the IC50 (Acetylcholinesterase) of the same molecule?
Answer: > 10000 nM

Question: What does the source list for CN(C)CCN(CC1CCCN(C2Cc3ccccc3C2)C1)C(=O)c1ccc2ccccc2c1.Cl (racemic)?
Answer: Papp A→B at 20 min, 100 µM [8]: 28 ×10⁻⁶ cm/s; Papp B→A at 20 min, 100 µM [9]: 46.1 ×10⁻⁶ cm/s; fraction unbound at 4 h, 10 µM [10]: 0.07; half-life at 1 µM [11]: > 2 h; remaining at 2 h, 1 µM [12]: 76%; half-life at 1 µM [13]: > 2 h; CLH(app) [14]: < 8.2 µL/min; concentration at 1 h [15]: 169 ng/mL; Kp at 1 h [16]: 1.47; Activity (Mus musculus [17]): 0.18 meter/s; Activity (Mus musculus [18]): Non-Toxic; Activity (Mus musculus [19]): Toxic; Activity (Mus musculus [20]): Non-Toxic; Drug metabolism [21]: Metabolite_Detected; Drug uptake (Brain): 248 µg/kg; CC50 at 48 h (in vitro [22]): 6630 nM; CC50 at 24 h (in vitro [23]): 33900 nM

Question: For CN(C)CCN(CC1CCCN(C2Cc3ccccc3C2)C1)C(=O)c1ccc2ccccc2c1 (racemic), which IC50 (Acetylcholinesterase) is on record?
Answer: > 10000 nM

Question: What does the source list for COCCCN(CC1CCCN(C2Cc3ccccc3C2)C1)C(=O)c1ccc2ccccc2c1 (racemic)?
Answer: IC50 (Cholinesterase [3]): 38.2 nM; IC50 (Acetylcholinesterase): > 10000 nM

Question: Which deltaG (Cholinesterase [24]) does the source give for COCCN(CC1CCCN(C2Cc3ccccc3C2)C1)C(=O)c1ccc2ccccc2c1 (single isomer, unassigned; (+)) here?
Answer: -11.9 kcal/mol

Question: Which Activity (Mus musculus [25]) does the source give for COc1cc2c(cc1OC)C(=O)C(CC1CCN(Cc3ccccc3)CC1)C2.Cl (configuration not stated) [DONEPEZIL HYDROCHLORIDE] here?
Answer: 0.15 meter/s

Question: For COc1cc2c(cc1OC)C(=O)C(CC1CCN(Cc3ccccc3)CC1)C2 (configuration not stated) [DONEPEZIL], which concentration at 1 h [15] is on record?
Answer: 2 to 300 ng/mL

Question: Which Stability [1] does the source give for CCN(CC)CCN1C(=O)CN=C(c2ccccc2F)c2cc(Cl)ccc21 [FLURAZEPAM] here?
Answer: Unstable

Question: Which Papp A→B at 20 min, 100 µM [8] does the source give for COC(=O)c1ccccc1-c1c2ccc(=N)cc-2oc2cc(N)ccc12.Cl [RHODAMINE123] here?
Answer: 1.1 ×10⁻⁶ cm/s

Question: And the Papp B→A at 20 min, 100 µM [9]?
Answer: 7.7 ×10⁻⁶ cm/s

Question: What about the efflux ratio [26] of the same molecule?
Answer: 7.3
